# Mdm2-MdmX inh: disrupts the human Mdm2-MdmX interaction; O15151+Q00987; SaOS-2 split-luciferase Mdm2/MdmX complementation, luminescence; inhibition, % at 8 µM; actives 3% (n = 330,000); AID 485346;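 active = inhibition of at least 50% at 8 µM in the primary screen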
# XBP1 UPR activ: adaptive UPR (XBP1) activation; activation, % at 20 µM; CHO-XBP1 luciferase reporter, IRE1-XBP1 UPR activation, luminescence; percent of tunicamycin response, DMSO as zero; actives 0.33% (n = 330,000); AID 463104;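 active = versus positive control, 20 µM dose yields 30% or more activation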;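 also: 100% = tunicamycin at 10 µg/mL and 0% = DMSO only wells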
#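 Material: CHO cell line with stable XBP1 luciferase reporter; schedule: 16-18 h cell attachment at 37 °C, then 6 h compound exposure; signal: glow luminescence from Steady-Glo reagent; medium: serum-containing F12 medium, 10% FBS; benchmarks: tunicamycin 10 µg/mL and vehicle-only wells; read-out: percent activation relative to tunicamycin reference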
# Mdm2 ligase inh: inhibitors of human Mdm2 E3 ubiquitin ligase. Q00987. cell-based MDM2 ubiquitination luciferase reporter, 2 h; 0 = plate control, 100 = twice control, blank-subtracted. signal enhancement, % at 5 µM. actives 0.11% (n = 210,000). AID 1230;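 active = signal enhancement of 30% or more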;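 also: luminescence tracks abundance of the self-degrading MDM2-luciferase fusion protein; higher signal means inhibition of MDM2 E3 ligase activity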
#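 Assay system: mammalian cells stably expressing self-ubiquitinating, self-degrading MDM2 E3–luciferase fusion. Quantity: 2000 cells in each well. Medium: DMEM culture medium. Compound dosing: single-point 5 µM. Timing: cell settling 4 h, compound treatment 2 h, both 37 °C. Technique: luciferase luminescence. Read-out basis: percent signal gain over controls, blank-subtracted. Benchmarks: plate controls and plate blanks.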
# CHOP UPR activ: apoptotic UPR (CHOP) activation. CHO-CHOP luciferase reporter, luminescence; percent of tunicamycin response over DMSO baseline. activation, % at 10 µM. actives 0.34% (n = 330,000);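 active = at 10 µM dose, activation of 40% or more, normalized to positive control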;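 also: 100% = tunicamycin at 10 µg/mL and 0% = DMSO alone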
#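 System: CHO-CHOP luciferase reporter cell line; amount: 500 cells/well; buffer or medium: F12 medium containing 10% fetal bovine serum; incubation: 6 h compound exposure at 37 °C after overnight seeding; measured by: luciferase luminescence after 10 min with Steady-Glo reagent; evaluation: % reporter activation, DMSO baseline versus tunicamycin full activation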
# Beta2AR agonist: activates human beta-2 adrenergic receptor causing internalization. response, % (test concentration not listed). Am2.2-beta2AR cells, FAP receptor internalization, flow cytometry. actives 0.43% (n = 340,000). AID 504454. P07550;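 active = response above a set limit, near 3 SD of response in nonfluorescent compounds, cut at about 42% in these data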
# Target sequence (P07550 whole entry, looked up): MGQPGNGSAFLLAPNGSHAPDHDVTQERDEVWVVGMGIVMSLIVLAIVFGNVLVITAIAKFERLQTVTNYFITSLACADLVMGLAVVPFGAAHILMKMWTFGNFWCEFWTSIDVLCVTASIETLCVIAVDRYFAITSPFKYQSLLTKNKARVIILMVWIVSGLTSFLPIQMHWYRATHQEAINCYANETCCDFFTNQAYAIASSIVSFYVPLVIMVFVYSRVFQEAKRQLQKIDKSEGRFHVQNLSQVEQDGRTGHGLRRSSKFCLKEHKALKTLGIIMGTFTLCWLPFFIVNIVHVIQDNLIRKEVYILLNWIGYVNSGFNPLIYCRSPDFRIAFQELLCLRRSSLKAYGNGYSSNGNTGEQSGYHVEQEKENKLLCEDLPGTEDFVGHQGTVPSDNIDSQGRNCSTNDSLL
# Dynein cargo inh: blocks dynein driven cargo transport along microtubules | 3617.4 mouse cells, GR-EGFP nuclear translocation imaging; test concentration mostly 20 µM; stimulated with dexamethasone, 1 µM; hits give low values | actives 0.47% (n = 220,000) | AID 1381 | z-score, hits read low;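 active = plate z-score of nuclear minus cytoplasmic receptor signal below a set negative limit, without overly bright fluorescence or cell loss, cut at about -3.5 in these data, passing the limit was not always enough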;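 also: z-score of nuclear minus cytoplasmic ring GR-EGFP intensity difference per well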
#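 Medium: Induction medium lacking tetracycline, stripped serum | Probe or stimulus: 1.0 µM final dexamethasone stimulus | Schedule: 48 h induction, then 1 h compound, then 30 min agonist, 37 °C | Signal: Automated 10x imaging of fixed Hoechst-stained cells | Evaluation: Per-cell GR-EGFP intensity, nucleus versus surrounding cytoplasmic ring, well-averaged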
# Mdm2 MdmX conf: confirmation of human Mdm2/MdmX interaction inhibitors; shares compounds with Mdm2-MdmX inh; Mdm2-MdmX binding, luminescent assay; inhibition, % at 8 µM; actives 55% (n = 10,000); AID 489028; in the data active = inhibition above about 40%
# Full FLuc ctr: full-length luciferase inhibition in Mdm2/MdmX counter-screen | shares compounds with Mdm2-MdmX inh | inhibition, % at 8 µM | SaOS-2 full-length luciferase counterscreen, luminescence | actives 77% (n = 6,200);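 active = mean inhibition at 8 µM reaching about 37%, which flags the compound as non-specific, limit read from the data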;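 also: p53-null SaOS-2 cells with luciferase driven by a doxycycline-inducible promoter; compound on cells about two nights before reading with doxycycline added after day one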
# An asterisk follows results filed as active; . = not tested or not shown. The list is not random: actives were taken first. Their share in the collection is about 3.7%.
SMILES,Mdm2-MdmX inh,XBP1 UPR activ,Mdm2 ligase inh,CHOP UPR activ,Beta2AR agonist,Dynein cargo inh,Mdm2 MdmX conf,Full FLuc ctr
CCc1ccc(Nc2n[n+](-c3ccccc3)c(-c3c(Cl)cccc3Cl)s2)cc1,100*,10,.,14,80*,.,96*,56*
O=C(COC(=O)CCNS(=O)(=O)c1ccc(Cl)cc1)Nc1ccccc1OC(F)F,14,1,.,2,-3,.,.,.
Cc1cc(OCC(=O)OCC(=O)N2CCc3ccccc3C2)ccc1Cl,8,-1,.,-2,0,.,.,.
O=C1[C@H](Cc2ccccc2)NCCCC[C@H](c2ccco2)N1Cc1ccccc1,.,.,.,.,23,.,.,.
O=C(CSc1cn[nH]n1)Nc1ccccc1C(=O)O,16,0,.,1,10,.,.,.
Cc1n[nH]c(C)c1C(=O)CC1(O)C(=O)N(Cc2ccccc2)c2ccc(Br)cc21 (centres undefined),-28,3,-22,0,-2,-1.2,.,.
Cn1c2ccccc2c(=O)c2ccc(C#CC3(O)CCCCC3)cc21,83*,-5,.,-2,29,.,75*,146*
O=S(=O)(Cc1ccccc1Cl)NCCc1ccc(F)cc1,11,-4,.,3,0,.,.,.
COc1ccc(S(=O)(=O)Nc2ccccc2-c2nc3ccccc3[nH]c2=O)cc1,20,-4,.,0,-9,.,.,.
O=C(c1cccc(-c2ccccc2)c1)N1CC[C@@H](N2CCC(O)CC2)[C@H](O)C1,6,-7,.,2,-1,.,.,.
Cc1ccc(C(NC(=O)C(C)C)c2cc([N+](=O)[O-])c3cccnc3c2O)cc1 (centres undefined),57*,2,-6,-2,-3,1,51*,44*
COc1cccc(NC(=O)Nc2nc(SC(C)(C)C)ns2)c1,93*,6,.,18,26,.,72*,57*
COc1ccc(C(CNC(=O)c2oc3cc(C)c(C)cc3c2C)N2CCCCC2)cc1 (centres undefined),51*,-5,.,2,13,.,-10,.
O=C(Nc1nc(-c2ccccc2)cs1)c1ccc(N2CCOCC2)c([N+](=O)[O-])c1,55*,-3,-24,0,29,-0.44,52*,56*
O=C(Nc1nc2ccc(C(=O)N3CCCCC3)cc2s1)C1CCCCC1,51*,3,7,0,20,-0.67,57*,79*
CC(=O)N1CCC2(CC1)C/C(=N\NC(=S)Nc1ccccc1F)c1cc(O)ccc1O2,67*,-2,-15,2,21,-0.52,32,96*
CCN(CC)Cc1c(O)ccc2occ(C(=O)c3ccc(OC)cc3)c12,15,-3,-8,0,2,-0.22,.,.
O=C(NC1CCN(CC(=O)N(c2ccccc2)c2ccccc2)CC1)c1ccc([N+](=O)[O-])cc1,23,1,0,-2,4,-0.3,.,.
Cc1cc(C)nc(NC(=O)c2c(F)c(F)c(F)c(C(=O)Nc3cc(C)cc(C)n3)c2F)c1,83*,-5,.,8,5,.,65*,18
Cc1ccc(C(=O)OC(C)C(=O)c2cc(C)c(C)cc2C)o1 (centres undefined),14,0,.,0,3,.,.,.
O=C(NCCc1ccccc1)C(=O)NCC1CCCN1S(=O)(=O)c1ccccc1 (centres undefined),44,-1,.,-1,3,.,.,.
S=c1[nH]nc(CSCCOc2ccc(Cl)cc2Cl)o1,-18,0,-19,2,7,0.54,.,.
CN(C)CCNC(=O)/C(=C/c1ccc(-c2ccc(Cl)cc2Cl)o1)NC(=O)c1ccccc1,100*,1,-11,3,-1,-5.1,100*,26
Cc1cnc(C(=O)NNC(=O)c2ccc(Br)cc2)cn1,61*,-1,.,0,-1,.,35,69*
C#CCn1c(S(=O)(=O)Cc2ccccc2Cl)nc(-c2ccccc2)c1-c1ccccc1,73*,-3,-5,1,8,0.042,47*,84*
SMILES,Mdm2-MdmX inh,XBP1 UPR activ,Mdm2 ligase inh,CHOP UPR activ,Beta2AR agonist,Dynein cargo inh,Mdm2 MdmX conf,Full FLuc ctr
CCOc1ccccc1OC(=O)CN1C(=O)c2ccccc2C1=O,-8,-3,.,2,7,.,.,.
O=C(Nc1ccc2nc3n(c(=O)c2c1)CCCCC3)c1cc([N+](=O)[O-])ccc1F,98*,-4,.,26,12,.,79*,22
COc1cc(-c2c(-c3cc(OC)c(OC)c(OC)c3)noc2C)ccc1F,84*,16,.,2,.,.,88*,107*
CC(=O)Nc1ccc(NC(=O)c2cc(-c3cc(C)cc(C)c3O)n[nH]2)cc1,28,0,.,3,5,.,.,.
CCOC(=O)c1cnc[nH]c1=O,.,.,.,.,2,.,.,.
N#Cc1ccc(OC(=O)C2CCN(C3=NS(=O)(=O)c4ccccc43)CC2)cc1,6,-1,.,0,3,.,.,.
COc1ccc(CNC(=O)C(=O)NCCC2CCCCN2S(=O)(=O)c2ccccc2)cc1 (centres undefined),2,-2,.,0,1,.,.,.
O=C(Nc1ccc(CN2CCCCC2)cc1)Nc1ccc(Br)cc1Cl,74*,16,-22,9,20,-0.66,42*,39*
O=S(=O)(CS(=O)(=O)c1ccccc1)c1ccccc1,.,.,.,.,-4,.,.,.
COC(=O)[C@@]1(C)[C@H]2C(=O)N(Cc3ccccc3)C(=O)[C@H]2[C@H]2CN=C(SCc3ccc(C#N)cc3)N21,71*,0,.,6,8,.,70*,51*
O=C(NC1CC1)c1ccc2c(c1)S(=O)(=O)c1cc(Cl)ccc1C2=O,95*,-2,.,3,.,.,94*,38*
CCCCN(C)CC(O)Cn1cc(/C=C/C(=O)c2ccc(C)cc2)c2ccccc21 (centres undefined),74*,21,.,1,20,.,20,.
Nc1nnnn1/N=C/c1cc(Cl)cc(Cl)c1OCc1ccc(Cl)cc1Cl,81*,-1,-7,1,4,-0.55,11,.
CCc1sc(C(=O)Nc2nc(-c3ccccn3)cs2)cc1C,64*,5,.,1,9,.,40*,37*
CC(C)c1ccc(NC(=O)CCNC(=O)N2CC(=O)Nc3ccccc32)cc1,18,-5,.,-1,-4,.,.,.
N#CC1=C(N)Oc2cc(N)ccc2C1c1ccc(F)cc1F (centres undefined),59*,-4,.,2,-31,.,15,.
CCn1c(SCC(=O)Nc2nc(-c3ccccc3)cs2)nc2c1c(=O)n(C)c(=O)n2C,64*,3,4,1,2,-0.17,8,.
